Measured values of several laboratories.
Lines come from different studies, so protocols differ.
Target: Atypical kinase COQ8A, mitochondrial (COQ8A, Homo sapiens, UniProt Q8NI60)

| Structure (SMILES) | effect on | method | concentration | remaining binding |
| --- | --- | --- | --- | --- |
| O=C(NCCCN1CCOCC1)c1ccc(Nc2nccc(-c3cc4ccccc4s3)n2)cc1 | binding | competition with immobilised ligand | 1 µM | 90% |
| C[C@@H]1CN(c2ccc3ncc(-c4ccc5[nH]nc(C6CC6)c5c4)n3n2)C[C@H](C)O1 | binding | competition with immobilised ligand | 50 nM | 94% |
| CC(=O)C1=C(C)N(c2cccc(C(F)(F)F)c2)C(=O)N[C@@H]1c1ccc(C#N)nc1 | cell-free assay | competition with immobilised ligand | 1 µM | 100% |
| N[C@@H]1CCN(c2nccc(-c3cnn4ncccc34)n2)C1 | binding | – | 1 µM | 100% |
| COc1cnc(Nc2cccc(S(N)(=O)=O)c2)nc1N1CCN(c2ccccc2)CC1 | binding | competition with immobilised ligand | 1 µM | 100% |
| CCC(=O)N[C@@H]1CC[C@H](C(=O)N(C)c2ccc(-c3nc4ccccc4o3)cc2)C1 | cell-free assay | competition with immobilised ligand | 1 µM | 99% |
| O=C(NCCCN1CCOCC1)c1ccc(Nc2ncc(Cl)c(-c3ccc(Cl)s3)n2)cc1 | binding | competition with immobilised ligand | 1 µM | 100% |
| O=C(Nc1c[nH]nc1C(=O)NC1CCNCC1)c1cc(F)cc(F)c1 | binding | competition with immobilised ligand | 1 µM | 100% |
| Cn1nc(C(F)(F)F)cc1-c1cnc(N2CCc3cc(S(=O)(=O)Nc4c(F)cc(Cl)cc4F)cc(N4CCCC4=O)c32)nc1 | cell-free assay | competition with immobilised ligand | 1 µM | 100% |
| c1cnn2ncc(-c3ccnc(N4CCC45COC5)n3)c2c1 | binding | – | 1 µM | 100% |
| Cc1cc(NC(=O)c2cccc(S(F)(F)(F)(F)F)c2)cc(-n2ccn3nc(-c4cccnc4)cc23)c1 | cell-free assay | competition with immobilised ligand | 1 µM | 82.8% |
| c1cncc(-c2cccc(Nc3nccc(NC4CCCCC4)n3)c2)c1 | binding | competition with immobilised ligand | 10 µM | 81% |
| CS(=O)(=O)c1cc(C2(NC(=O)c3cncc4c3cnn4-c3ccc(F)cc3)CC2)ccn1 | cell-free assay | competition with immobilised ligand | 1 µM | 100% |
| COc1ccnn2ncc(-c3ccnc(N(C)C)n3)c12 | binding | – | 1 µM | 100% |
| Nc1ncc2c(n1)-c1c([nH]c3ccc(C#CC4CC4)cc13)CCCC2 | binding | competition with immobilised ligand | 1 µM | 96% |
| Cc1cnc(Nc2ccc(C(=O)N3CCC(N4CCCC4)CC3)cc2)nc1-c1cc2ccccc2s1 | binding | competition with immobilised ligand | 1 µM | 85% |
| C[C@@H](c1ccc(-n2cnc3c(N)ncnc32)cc1)N1CCc2nn(C)c(Cc3ccccc3)c2C1=O | binding | competition with immobilised ligand | 0.1 µM | 84% |
| CC1CCCN1c1nccc(-c2cnn3ncccc23)n1 (stereo not drawn) | binding | – | 1 µM | 100% |
| N#Cc1ccccc1CSc1nnc2c(n1)[nH]c1ccccc12 | binding | competition with immobilised ligand | 10 µM | 95% |
| CN(CCCC(F)(F)F)c1nccc(-c2cnn3ncccc23)n1 | binding | – | 1 µM | 99% |
| C[C@H](c1ccnc(Nc2nc3ccc(-c4cc(N(C)C)ncn4)cc3[nH]2)c1)N1CCN(C(=O)CC(F)(F)F)CC1 | cell-free assay | competition with immobilised ligand | 0.1 µM | 100% |
| CC(C)(C)c1ccc(-c2nc(CBr)nn2-c2cccc(O)c2)cc1 | cell-free assay | competition with immobilised ligand | 10 µM | 86% |
| C[C@@H]1CCN(c2nccc(-c3cnn4ncccc34)n2)C1 | binding | – | 1 µM | 100% |
| CNCc1ccccc1-c1csc([C@H](C)Nc2nc(C)nc3cc(OC)c(OC)cc23)c1 | cell-free assay | competition with immobilised ligand | 1 µM | 91% |
